Compound activity from PubChem BioAssay.
An excerpt weighted towards active compounds, which were near 3.8% of everything screened.
TMEM16A act: TMEM16A chloride channel activators or potentiators, primary screen, cell-based, HTS | Anoctamin-1 (Mus musculus), Q8BHY3 | HEK293 TMEM16A/YFP-H148Q/I152L, iodide quench fluorescence; hits give low values | B-score at 10 µM | actives 0.3% (n = 340,000) | AID 623877, 2012;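 active means fluorescence-ratio B-score plate-corrected deviation score at least 3 library SD below zero, with starting fluorescence score within 5 deviations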;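 further: channel opened by trigger with iodide after compound preincubation; score built on the fluorescence ratio of max minus min over baseline; more negative score means more quench and so TMEM16A activation or potentiation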
ANO1 block: TMEM16A chloride channel inhibitors, primary screen, cell-based, HTS; HEK293 TMEM16A/YFP iodide influx fluorescence, ionomycin; Anoctamin-1 (Mus musculus), Q8BHY3; actives 1.2% (n = 310,000); AID 588511, 2011; normalized B-score (activity score, 25-100; higher = stronger inhibition) at 10 µM;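 active means ratio plate-corrected score three or more library SD toward inhibition, starting fluorescence score within five deviations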;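 further: score derived from kinetic fluorescence span divided by baseline fluorescence per well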
CSC inhib: cancer stem cell viability inhibitors, primary screen, luminescence; inhibition, % at 7.5 µM; cancer stem cell-like cells viability; actives 1.1% (n = 300,000); in the data active means inhibition above about 75%; tested in HMLE shEcad cells
MC4R barr agon: MC4R agonists recruiting beta-arrestin, primary screen, cell-based, luminescence, agonist arm of biased-ligand search; AID 540308, 2011; activation, % at 8.9 µM; U2OS MC4R beta-arrestin complementation; percent of melanotan II response, DMSO zero; Melanocortin receptor 4 (Homo sapiens), P32245; actives 0.98% (n = 360,000);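 active means activation above a per-plate cutoff, the mean activation of sample wells on that plate plus 3 SD, cut at about 8% in these data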
Beta apoptosis: inhibitors of cytokine-induced beta cell apoptosis, primary screen, luminescence | actives 0.8% (n = 300,000) | protection from apoptosis, % (test concentration not listed) | INS-1E cytokine-induced death, ATP luminescence, 48 h; percent of positive-control rescue, neutral wells zero;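 active means Every replicate reaches about 75%, or at least half do and their mean reaches it too, limit read from the data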;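 further: 0% = cytokine-treated negative control wells and 100% = positive control rescue; higher means more ATP so stronger rescue from cytokine killing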
MC4R antag cAMP: MC4R antagonists of cAMP signaling, primary screen, cell-based, TR-FRET, antagonist arm of biased-ligand search. Melanocortin receptor 4 (Homo sapiens), P32245. MC4R-expressing cells, MTII-stimulated cAMP, LANCE TR-FRET. inhibition, % at 6.5 µM. actives 0.48% (n = 360,000). AID 540295, 2011;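 active means inhibition above its plate's cutoff, the mean of tested wells on that plate plus 3 SD, cut at about 29% in these data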;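 further: 0% = Melanotan II alone and 100% = Melanotan II plus saturating MCL0020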
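System: U2OS-MC4R stable cell line; Technique: Eu-cAMP/anti-cAMP TR-FRET, emission 671 nm; Repeats: single well per compound; Also added: Melanotan II; Dosing: one concentration, 6.5 µM nominal; Schedule: 30-min compound, 1-h challenge, 1-h detection, room temperature.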
TMEM16A reconf: TMEM16A chloride channel inhibitors, confirmation, cell-based, re-confirmation. AID 652189, 2013. shares compounds with ANO1 block. HEK293 TMEM16A/YFP-H148Q, iodide quench fluorescence; ionomycin added to raise cell calcium. inhibition, % at 10 µM. actives 39% (n = 2,300);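 active means mean duplicate percent inhibition, scaled so buffer wells are 0 and the reference blocker 100, over three buffer SD above buffer mean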
TMEM16A Ca cntr: calcium mobilization in TMEM16A/YFP HEK293 cells, confirmation, counter-screen for TMEM16A inhibitor project | shares compounds with ANO1 block | Fluo4 calcium mobilization | calcium response (% of ionomycin), % at 10 µM | actives 2% (n = 2,300);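 active means duplicate-averaged calcium signal over 20% of the ionomycin maximum, relative to buffer baseline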;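 further: each well's signal is peak minus trough fluorescence divided by its pre-addition baseline; 0% = buffer wells and 100% = ionomycin wells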
YFP-HEK293 quench: iodide YFP quench changes in parental YFP-HEK293, counter-screen for TMEM16A inhibitor project, cell-based. shares compounds with ANO1 block. ionomycin. YFP ratio F(max-min)/F0 at 10 µM. 2,300 tested, under 10 active;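 active means yellow fluorescent protein signal ratio exceeding the buffer control mean by over 5 SD of those controls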;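 further: ratio is mean of duplicate wells from kinetic YFP trace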
ClC-1 rat inh: ClC-1 chloride channel inhibition, selectivity assay for TMEM16A inhibitor project, cell-based, voltage-dependent ClC-1. CHO ClC-1-YFP, iodide influx fluorescence quench; iodide control reads 0, buffer control 100. AID 652236, 2013. 2,300 tested, under 10 active. ratio percent, % at 10 µM. shares compounds with ANO1 block;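 active means duplicate-mean ratio percent above the mean of iodide-only control wells, which defines zero, plus 5 of their SD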;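 further: higher percent means stronger block of ClC-1 iodide influx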
Target sequence (P35524 whole entry, looked up): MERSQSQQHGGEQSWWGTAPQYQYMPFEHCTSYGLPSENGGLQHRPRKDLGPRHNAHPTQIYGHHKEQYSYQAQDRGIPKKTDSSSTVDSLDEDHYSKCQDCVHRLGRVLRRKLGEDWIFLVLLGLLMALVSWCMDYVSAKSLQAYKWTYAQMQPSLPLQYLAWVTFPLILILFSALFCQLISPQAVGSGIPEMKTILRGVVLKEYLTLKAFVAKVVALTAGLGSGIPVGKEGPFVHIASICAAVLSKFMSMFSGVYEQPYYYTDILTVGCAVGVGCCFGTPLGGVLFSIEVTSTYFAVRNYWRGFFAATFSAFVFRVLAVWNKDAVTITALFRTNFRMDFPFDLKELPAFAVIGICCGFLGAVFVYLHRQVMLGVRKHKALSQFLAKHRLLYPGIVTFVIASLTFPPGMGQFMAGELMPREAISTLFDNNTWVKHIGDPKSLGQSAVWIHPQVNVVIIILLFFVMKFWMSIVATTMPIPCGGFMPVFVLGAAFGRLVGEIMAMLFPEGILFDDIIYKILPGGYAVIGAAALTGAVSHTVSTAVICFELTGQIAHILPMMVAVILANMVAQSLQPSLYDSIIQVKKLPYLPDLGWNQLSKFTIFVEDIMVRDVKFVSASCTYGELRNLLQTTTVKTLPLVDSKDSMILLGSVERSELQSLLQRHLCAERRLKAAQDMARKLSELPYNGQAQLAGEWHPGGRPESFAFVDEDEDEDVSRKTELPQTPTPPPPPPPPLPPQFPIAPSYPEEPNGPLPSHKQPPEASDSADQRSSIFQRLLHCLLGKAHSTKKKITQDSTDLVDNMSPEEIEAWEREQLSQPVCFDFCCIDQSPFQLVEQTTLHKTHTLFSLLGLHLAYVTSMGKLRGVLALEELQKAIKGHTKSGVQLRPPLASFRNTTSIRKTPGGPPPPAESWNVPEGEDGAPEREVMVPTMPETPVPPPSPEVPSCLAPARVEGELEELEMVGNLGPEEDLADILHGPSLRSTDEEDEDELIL
* marks the source's active call; other numbers are inactive results; i = inactive; . = not tested or not shown.

SMILES	TMEM16A act	ANO1 block	CSC inhib	MC4R barr agon	Beta apoptosis	MC4R antag cAMP	TMEM16A reconf	TMEM16A Ca cntr	YFP-HEK293 quench	ClC-1 rat inh
C#CCOCCOCCOCCNc1nc(N2CCN(C(=O)[C@H](CCCCN)n3cc([C@@H](N)[C@H](C)CC)nn3)CC2)nc(N2CCN(C(=O)[C@H](CCC(=O)O)n3cc([C@@H](N)CCSC)nn3)CC2)n1	.	.	.	0	-6	-1	.	.	.	.
Cn1cc(CNCc2cn[nH]c2-c2ccc(F)cc2)c(-c2ccc3c(c2)OCCO3)n1	i	i	-10	-2	-3	0	.	.	.	.
C[C@@]12C(=O)Nc3cc(F)c(F)cc3C(=O)N1[C@H]1c3cc(Cl)ccc3OC[C@@H]1[C@@H]2c1ccccc1	i	.	59	5	6	3	.	.	.	.
CCOC(=O)C1(Cc2cccc(OC)c2)CCN(C/C=C/c2ccc(OC)cc2)CC1	i	25*	29	2	20	-2	i	i	-1.2	-18
CC(=O)c1ccc(NC(=O)c2ccccc2Sc2ncnc3sc(C)c(C)c23)cc1	i	i	-6	-3	8	3	.	.	.	.
Cc1cccc(OCc2nnc(SCc3nc4ccccc4c(=O)[nH]3)o2)c1	i	i	15	2	8	7	.	.	.	.
COc1ccc(CCN2C(=O)CSC2=Nc2ccc(C(C)C)cc2)cc1OC	i	100*	13	-1	32	16	53%*	i	-0.94	-28
Cc1ccc(O)c(NC(=O)CSc2ccc(Cl)cc2)c1	i	i	2	2	5	4	.	.	.	.
CCOC(=O)c1c(-c2cccs2)csc1NC(C)=O	i	i	-2	-1	-8	-3	.	.	.	.
CCOC(=O)Cc1ccc(NC(=O)c2ccc(C(C)(C)C)cc2)cc1	i	100*	47	-3	6	-2	32%*	i	-0.91	4
COc1ccccc1NS(=O)(=O)c1ccc(C(=O)NCCCN2CCCC2=O)cc1	i	.	-6	-2	-1	6	.	.	.	.
COc1cc(CNS(=O)(=O)c2ccc3c(c2)CC(C)N3C(=O)C2CCC2)cc(OC)c1OC (centres undefined)	i	25*	.	-4	15	10	i	i	-1	-13
CCOC(=O)N1CCN(c2nc3ccccc3nc2C(C#N)S(=O)(=O)c2ccc(C)cc2)CC1 (centres undefined)	i	100*	36	0	20	-1	76%*	i	-1	-19
Fc1ccccc1OCCSc1nnnn1-c1ccccc1	i	i	.	0	-4	4	22%*	i	-0.87	2
N#Cc1nc(COc2ccccc2F)oc1NCCCn1ccnc1	.	100*	3	0	-4	-4	i	i	-1.2	-8
Cc1ccc(C(=O)NC2CCN(S(=O)(=O)c3ccccc3F)CC2)cc1	i	i	-5	0	1	7	.	.	.	.
CCCC1(CCC)NC(=O)N(CC(=O)Nc2cccc(OC)c2)C1=O	i	100*	-1	2	5	-7	i	i	-1.1	-10
CN(Cc1ccco1)S(=O)(=O)c1nnc(NC(=O)c2cccc(Cl)c2)s1	i	25*	32	-3	17	3	26%*	i	-0.79	-14
